From ChEMBL document CHEMBL1143839, “Antiplasmodial activity of lauryl-lysine oligomers” (Antimicrob Agents Chemother, 2007)
pIC50: −log10 of the molar value.

How the values were obtained:
MDCK = assay: Cytotoxicity against dog MDCK cells after 3.5 hrs by Alamar blue assay; type: cell-based; details: Canis lupus familiaris
Method in brief: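 Cells grown to confluence (~3 days) with different compound concentrations in parallel cultures. Viability then read by Alamar blue fluorescence 3.5 h after dye addition. Cycloheximide 10 µM added at start as positive control. IC50 taken as concentration reducing viability by 50%. At least two independent experiments in duplicate.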

[1] = Ratio of LC50 for erythrocytes to IC50 for Plasmodium falciparum W2; type: functional
[2] = Toxicity against human erythrocytes assessed as hemolysis at 100 uM after 1 hr; type: cell-based, Erythrocyte; details: read-out: Activity
Method in brief: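 Heparinized fresh human blood washed three times in PBS (200 × g, 2 min), mixed with compound in PBS to 4% hematocrit. Incubated 1 h at 37°C with stirring, then centrifuged. Supernatant absorbance read at 460 nm. PBS alone gave baseline and 0.4% Triton X-100 gave 100% lysis. At least two independent experiments.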

[3] = Ratio of IC50 for dog MDCK cells to IC50 for Plasmodium falciparum W2; type: functional
Plasmodium falciparum = assay: Antiplasmodial activity against Plasmodium falciparum W2 as reduced [3H]hypoxanthine uptake after 18 hrs

SMILES: NCCCCC(N)C(=O)NCCCCCCCCCCCC(=O)NC(CCCCN)C(=O)O (stereo not given)
- pIC50 (MDCK): < 3.10
- Ratio LC50/IC50 [1]: >700
- hemolysis at 1 h, 100 µM [2]: < 0.1%
- Ratio IC50 [3]: >12
- pIC50 (Plasmodium falciparum): 4.17

SMILES: NCCCCC(N)C(=O)NCCCCCCCCCCCC(=O)NC(CCCCN)C(=O)NCCCCCCCCCCCC(=O)NC(CCCCN)C(=O)O (stereo not given)
- pIC50 (MDCK): < 3.40
- Ratio LC50/IC50 [1]: >6300
- hemolysis at 1 h, 100 µM [2]: < 0.1%
- Ratio IC50 [3]: >51
- pIC50 (Plasmodium falciparum): 5.11

SMILES: NCCCCCCCCCCCC(=O)NC(CCCCN)C(=O)NCCCCCCCCCCCC(=O)NC(CCCCN)C(=O)O (stereo not given)
- pIC50 (MDCK): < 3.82
- Ratio LC50/IC50 [1]: 7714
- hemolysis at 1 h, 100 µM [2]: 0.14%
- Ratio IC50 [3]: >32
- pIC50 (Plasmodium falciparum): 5.33

SMILES: CCCCCCCCCCCC(=O)NC(CCCCN)C(=O)NCCCCCCCCCCCC(=O)NC(CCCCN)C(=O)O (stereo not given)
- pIC50 (MDCK): < 4.00
- Ratio LC50/IC50 [1]: 288
- hemolysis at 1 h, 100 µM [2]: 4.9%
- Ratio IC50 [3]: >28
- pIC50 (Plasmodium falciparum): 5.45

SMILES: CCCCCCCCCCCC(=O)NC(CCCCN)C(=O)NCCCCCCCCCCCC(=O)NC(CCCCN)C(=O)NCCCCCCCCCCCC(=O)NC(CCCCN)C(=O)NCCCCCCCCCCCC(=O)NC(CCCCN)C(=O)O (stereo not given)
- pIC50 (MDCK): 4.43
- Ratio LC50/IC50 [1]: 2317
- hemolysis at 1 h, 100 µM [2]: 26.1%
- Ratio IC50 [3]: 1052
- pIC50 (Plasmodium falciparum): 7.10

SMILES: NCCCCC(N)C(=O)NCCCCCCCCCCCC(=O)NC(CCCCN)C(=O)NCCCCCCCCCCCC(=O)NC(CCCCN)C(=O)NCCCCCCCCCCCC(=O)NC(CCCCN)C(=O)O (stereo not given)
- pIC50 (MDCK): < 3.57
- Ratio LC50/IC50 [1]: 1263
- hemolysis at 1 h, 100 µM [2]: 2.3%
- Ratio IC50 [3]: >157
- pIC50 (Plasmodium falciparum): 5.76

SMILES: CCCCCCCCCCCC(=O)NC(CCCCN)C(=O)NCCCCCCCCCCCC(=O)NC(CCCCN)C(=O)NCCCCCCCCCCCC(=O)NC(CCCCN)C(=O)O (stereo not given)
- pIC50 (MDCK): 4.12
- Ratio LC50/IC50 [1]: 442
- hemolysis at 1 h, 100 µM [2]: 13.3%
- Ratio IC50 [3]: 88
- pIC50 (Plasmodium falciparum): 6.07

SMILES: NCCCCCCCCCCCC(=O)NC(CCCCN)C(=O)NCCCCCCCCCCCC(=O)NC(CCCCN)C(=O)NCCCCCCCCCCCC(=O)NC(CCCCN)C(=O)O (stereo not given)
- pIC50 (MDCK): 4.04
- Ratio LC50/IC50 [1]: 10734
- hemolysis at 1 h, 100 µM [2]: 3.4%
- Ratio IC50 [3]: 650
- pIC50 (Plasmodium falciparum): 6.85

SMILES: NCCCCCCCCCCCC(=O)NC(CCCCN)C(=O)NCCCCCCCCCCCC(=O)NC(CCCCN)C(=O)NCCCCCCCCCCCC(=O)NC(CCCCN)C(=O)NCCCCCCCCCCCC(=O)NC(CCCCN)C(=O)O (stereo not given)
- pIC50 (MDCK): < 4.12
- Ratio LC50/IC50 [1]: 126
- hemolysis at 1 h, 100 µM [2]: 24.6%
- Ratio IC50 [3]: >47
- pIC50 (Plasmodium falciparum): 5.80
